Tested on: HEK-293T
Assay: Multiplex assay against HEK293T;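 for Population Tubulin-Different-Phenotype (%): share of the cells with healthy nuclei that show this phenotype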
Assay type: toxicity, cell-based
Details: human
In short: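 Cells were classed with CellPathfinder machine-learning gating, first as Hoechst high-intensity objects or normal cells, then (normal cells) as healthy, pyknosed or fragmented nuclei, and finally (pyknosed cells) as mitotic or apoptotic. Staining of live cells at seeding used Hoechst33342, BioTracker Green Microtubule Cytoskeleton Dye, MitoTracker Red and Annexin V Alexa Fluor 680, with imaging on a CQ1 microscope at 37°C and 5% CO2 after compound addition. Tubulin, mitochondrial-mass and membrane-permeability phenotypes are per cents of healthy-nucleus cells.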

[1] = 12 h, 1 µM, compound concentration 1 uM, replicate 1
[2] = 12 h, 1 µM, compound concentration 1 uM, replicate 2
[3] = 12 h, 10 µM, compound concentration 10 uM, replicate 1
[4] = 12 h, 10 µM, compound concentration 10 uM, replicate 2
[5] = 24 h, 1 µM, compound concentration 1 uM, replicate 1
[6] = 24 h, 1 µM, compound concentration 1 uM, replicate 2
[7] = 24 h, 10 µM, compound concentration 10 uM, replicate 1
[8] = 24 h, 10 µM, compound concentration 10 uM, replicate 2

CCN(CC)CCCCNc1ncc2cc(-c3cc(OC)cc(OC)c3)c(NC(=O)NC(C)(C)C)nc2n1 [PD-173074]
Population Apoptotic (%) [1]: 8% | Population Fragmented Nuclei (%) [1]: 79% | Population Healthy Nuclei (%) [1]: 8% | Population Hoechst High Intensity Objects (%) [1]: 69% | Population Membrane Permeable-Phenotype (%) [1]: 15% | Population Mitochondria Different-Phenotype (%) [1]: 31% | Population Mitotic Cells (%) [1]: 91% | Population Normal (%) [1]: 30% | Population Pyknosed Nuclei (%) [1]: 11% | Population Tubulin-Different-Phenotype (%) [1]: 42% | Total Cell Count [1]: 685 | Population Apoptotic (%) [2]: 6% | Population Fragmented Nuclei (%) [2]: 80% | Population Healthy Nuclei (%) [2]: 1% | Population Hoechst High Intensity Objects (%) [2]: 80% | Population Membrane Permeable-Phenotype (%) [2]: 66% | Population Mitochondria Different-Phenotype (%) [2]: 0% | Population Mitotic Cells (%) [2]: 93% | Population Normal (%) [2]: 19% | Population Pyknosed Nuclei (%) [2]: 17% | Population Tubulin-Different-Phenotype (%) [2]: 66% | Total Cell Count [2]: 917 | Population Fragmented Nuclei (%) [3]: 29% | Population Healthy Nuclei (%) [3]: 52% | Population Hoechst High Intensity Objects (%) [3]: 48% | Population Membrane Permeable-Phenotype (%) [3]: 26% | Population Mitochondria Different-Phenotype (%) [3]: 6% | Population Normal (%) [3]: 51% | Population Pyknosed Nuclei (%) [3]: 17% | Population Tubulin-Different-Phenotype (%) [3]: 33% | Total Cell Count [3]: 693 | Population Apoptotic (%) [4]: 28% | Population Fragmented Nuclei (%) [4]: 7% | Population Healthy Nuclei (%) [4]: 85% | Population Hoechst High Intensity Objects (%) [4]: 42% | Population Membrane Permeable-Phenotype (%) [4]: 22% | Population Mitochondria Different-Phenotype (%) [4]: 24% | Population Mitotic Cells (%) [4]: 71% | Population Normal (%) [4]: 57% | Population Pyknosed Nuclei (%) [4]: 7% | Population Tubulin-Different-Phenotype (%) [4]: 71% | Total Cell Count [4]: 1213 | Population Apoptotic (%) [5]: 32% | Population Fragmented Nuclei (%) [5]: 84% | Population Healthy Nuclei (%) [5]: 6% | Population Hoechst High Intensity Objects (%) [5]: 55% | Population Membrane Permeable-Phenotype (%) [5]: 36% | Population Mitochondria Different-Phenotype (%) [5]: 15% | Population Mitotic Cells (%) [5]: 68% | Population Normal (%) [5]: 44% | Population Pyknosed Nuclei (%) [5]: 8% | Population Tubulin-Different-Phenotype (%) [5]: 26% | Total Cell Count [5]: 629 | Population Apoptotic (%) [6]: 0% | Population Fragmented Nuclei (%) [6]: 91% | Population Healthy Nuclei (%) [6]: 1% | Population Hoechst High Intensity Objects (%) [6]: 60% | Population Membrane Permeable-Phenotype (%) [6]: 0% | Population Mitochondria Different-Phenotype (%) [6]: 20% | Population Mitotic Cells (%) [6]: 100% | Population Normal (%) [6]: 39% | Population Pyknosed Nuclei (%) [6]: 6% | Population Tubulin-Different-Phenotype (%) [6]: 60% | Total Cell Count [6]: 891 | Population Apoptotic (%) [7]: 28% | Population Fragmented Nuclei (%) [7]: 17% | Population Healthy Nuclei (%) [7]: 71% | Population Hoechst High Intensity Objects (%) [7]: 36% | Population Membrane Permeable-Phenotype (%) [7]: 25% | Population Mitochondria Different-Phenotype (%) [7]: 9% | Population Mitotic Cells (%) [7]: 71% | Population Normal (%) [7]: 63% | Population Pyknosed Nuclei (%) [7]: 11% | Population Tubulin-Different-Phenotype (%) [7]: 50% | Total Cell Count [7]: 733 | Population Apoptotic (%) [8]: 15% | Population Fragmented Nuclei (%) [8]: 16% | Population Healthy Nuclei (%) [8]: 80% | Population Hoechst High Intensity Objects (%) [8]: 27% | Population Membrane Permeable-Phenotype (%) [8]: 20% | Population Mitochondria Different-Phenotype (%) [8]: 6% | Population Mitotic Cells (%) [8]: 85% | Population Normal (%) [8]: 72% | Population Pyknosed Nuclei (%) [8]: 2% | Population Tubulin-Different-Phenotype (%) [8]: 58% | Total Cell Count [8]: 1994

Cc1nc(Nc2n[nH]c3c2CN(C(=O)N[C@H](CN(C)C)c2ccccc2)C3(C)C)c2sccc2n1 [PF-03758309]
Population Apoptotic (%) [1]: 22% | Population Fragmented Nuclei (%) [1]: 12% | Population Healthy Nuclei (%) [1]: 65% | Population Hoechst High Intensity Objects (%) [1]: 12% | Population Membrane Permeable-Phenotype (%) [1]: 2% | Population Mitochondria Different-Phenotype (%) [1]: 5% | Population Mitotic Cells (%) [1]: 77% | Population Normal (%) [1]: 87% | Population Pyknosed Nuclei (%) [1]: 22% | Population Tubulin-Different-Phenotype (%) [1]: 3% | Total Cell Count [1]: 616 | Population Apoptotic (%) [2]: 8% | Population Fragmented Nuclei (%) [2]: 5% | Population Healthy Nuclei (%) [2]: 87% | Population Hoechst High Intensity Objects (%) [2]: 3% | Population Membrane Permeable-Phenotype (%) [2]: 0% | Population Mitochondria Different-Phenotype (%) [2]: 14% | Population Mitotic Cells (%) [2]: 91% | Population Normal (%) [2]: 96% | Population Pyknosed Nuclei (%) [2]: 6% | Population Tubulin-Different-Phenotype (%) [2]: 6% | Total Cell Count [2]: 1340 | Population Apoptotic (%) [3]: 27% | Population Fragmented Nuclei (%) [3]: 16% | Population Healthy Nuclei (%) [3]: 49% | Population Hoechst High Intensity Objects (%) [3]: 17% | Population Membrane Permeable-Phenotype (%) [3]: 12% | Population Mitochondria Different-Phenotype (%) [3]: 21% | Population Mitotic Cells (%) [3]: 72% | Population Normal (%) [3]: 82% | Population Pyknosed Nuclei (%) [3]: 33% | Population Tubulin-Different-Phenotype (%) [3]: 45% | Total Cell Count [3]: 604 | Population Apoptotic (%) [4]: 24% | Population Fragmented Nuclei (%) [4]: 3% | Population Healthy Nuclei (%) [4]: 79% | Population Hoechst High Intensity Objects (%) [4]: 6% | Population Membrane Permeable-Phenotype (%) [4]: 10% | Population Mitochondria Different-Phenotype (%) [4]: 46% | Population Mitotic Cells (%) [4]: 75% | Population Normal (%) [4]: 93% | Population Pyknosed Nuclei (%) [4]: 16% | Population Tubulin-Different-Phenotype (%) [4]: 87% | Total Cell Count [4]: 1040 | Population Apoptotic (%) [5]: 23% | Population Fragmented Nuclei (%) [5]: 9% | Population Healthy Nuclei (%) [5]: 76% | Population Hoechst High Intensity Objects (%) [5]: 9% | Population Membrane Permeable-Phenotype (%) [5]: 3% | Population Mitochondria Different-Phenotype (%) [5]: 4% | Population Mitotic Cells (%) [5]: 76% | Population Normal (%) [5]: 90% | Population Pyknosed Nuclei (%) [5]: 13% | Population Tubulin-Different-Phenotype (%) [5]: 6% | Total Cell Count [5]: 623 | Population Apoptotic (%) [6]: 4% | Population Fragmented Nuclei (%) [6]: 8% | Population Healthy Nuclei (%) [6]: 84% | Population Hoechst High Intensity Objects (%) [6]: 3% | Population Membrane Permeable-Phenotype (%) [6]: 4% | Population Mitochondria Different-Phenotype (%) [6]: 11% | Population Mitotic Cells (%) [6]: 95% | Population Normal (%) [6]: 96% | Population Pyknosed Nuclei (%) [6]: 6% | Population Tubulin-Different-Phenotype (%) [6]: 21% | Total Cell Count [6]: 1640 | Population Apoptotic (%) [7]: 27% | Population Fragmented Nuclei (%) [7]: 15% | Population Healthy Nuclei (%) [7]: 52% | Population Hoechst High Intensity Objects (%) [7]: 14% | Population Mitochondria Different-Phenotype (%) [7]: 24% | Population Mitotic Cells (%) [7]: 72% | Population Normal (%) [7]: 85% | Population Pyknosed Nuclei (%) [7]: 31% | Population Tubulin-Different-Phenotype (%) [7]: 47% | Total Cell Count [7]: 627 | Population Apoptotic (%) [8]: 14% | Population Fragmented Nuclei (%) [8]: 4% | Population Healthy Nuclei (%) [8]: 81% | Population Hoechst High Intensity Objects (%) [8]: 7% | Population Membrane Permeable-Phenotype (%) [8]: 8% | Population Mitochondria Different-Phenotype (%) [8]: 47% | Population Mitotic Cells (%) [8]: 85% | Population Normal (%) [8]: 92% | Population Pyknosed Nuclei (%) [8]: 14% | Population Tubulin-Different-Phenotype (%) [8]: 89% | Total Cell Count [8]: 1130

Reference: ChEMBL document CHEMBL4689842, “EUbOPEN Chemogenomics Library wave 1” (2021)
